According to PubChem BioAssay:
The source made the active and inactive calls.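 How the source made its calls, unless noted: active means inhibition at or above 50% at 10 µM; inactive means inhibition below 50%.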

Legend:
[1] = inhibitors of TNFa-induced NFkB p65 translocation, primary screen, imaging, HUVEC, MLSMR starter and 10KST1 sets (AID 438;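 active means inhibition above 20% together with a positive visual image hit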;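 further: compound added about 3h40 before a 20 min TNFalpha stimulation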;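 on inhibition: signal is the nuclear over cytoplasmic p65 intensity ratio per well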); conditions: HUVEC TNFa-induced p65 nuclear translocation; cell count: measured here: nuclei count (cytotoxicity indicator), at 2.08 µM; inhibition: at 2 µM, stronger effect = higher value, 0% TNFa-plus-vehicle, 100% no-TNFa wells
[2] = inhibitors of mutant huntingtin aggregation, primary screen, imaging, exon1htt(103Q)mCFP cells, high-content imaging (AID 483;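 active means visual image review flags a hit and inhibition of aggregation exceeds 20%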;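 further: compound exposure lasted 3 days before fixation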;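 on nuclei count: percent of the per-plate median nuclei count of sample wells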); conditions: exon1htt(103Q)mCFP cell line, aggregate imaging, at 2 µM; inhibition of aggregation: stronger effect = higher value; nuclei count: measured here: cell count, toxicity
[3] = inhibitors of E-selectin induction by TNFa, primary screen, imaging, HUVEC, immunofluorescence, MLSMR starter and 10KST1 sets (AID 487;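 active means visually confirmed hit in the image check and inhibition above 20%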;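 on inhibition: signal is fraction of cell area covered by stained E-selectin grains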;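 on nuclei count: 100% = median nuclei count of all wells on the same plate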); conditions: HUVEC TNFalpha-induced E-selectin immunofluorescence imaging, at 2 µM; inhibition: stronger effect = higher value; nuclei count: measured here: cell number, toxicity
[4] = target: Voltage-gated potassium channel subunit beta-2 (Rattus norvegicus) (UniProt P62483); test: KvBeta enzyme negative modulators, primary screen, biochemical, NADPH fluorescence (AID 622;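 active means fluorescence slope higher than the sample average by over 3 SD, cut at about -0.22 in these data, passing the limit was not always enough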;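 further: slope of raw intensity against log time taken from 70 to 1610 s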); conditions: recombinant KvBeta, 4-cyanobenzaldehyde reduction, at 10 µM, stronger effect = higher value
Chain of Voltage-gated potassium channel subunit beta-2 (Rattus norvegicus) (P62483 whole entry, looked up): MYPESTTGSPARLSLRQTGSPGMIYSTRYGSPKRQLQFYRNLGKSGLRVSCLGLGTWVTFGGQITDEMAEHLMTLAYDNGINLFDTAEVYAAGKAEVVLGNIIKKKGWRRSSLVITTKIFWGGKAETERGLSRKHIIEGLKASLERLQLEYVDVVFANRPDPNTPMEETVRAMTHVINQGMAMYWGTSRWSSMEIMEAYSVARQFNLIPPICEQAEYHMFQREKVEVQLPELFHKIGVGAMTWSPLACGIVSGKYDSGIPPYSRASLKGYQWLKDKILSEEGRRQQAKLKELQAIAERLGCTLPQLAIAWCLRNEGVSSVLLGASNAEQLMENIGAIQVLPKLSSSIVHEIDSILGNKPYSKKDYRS

[5] = target: Voltage-gated potassium channel subunit beta-2 (Rattus norvegicus) (UniProt P62483); test: KvBeta positive modulators, primary screen, biochemical, NADPH fluorescence (AID 623;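 active means NADPH fluorescence slope more negative than the mean of all samples by about 3 SD, 99.7% confidence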;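 further: fluorescence intensity change per second fitted from 20 to 320 s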); conditions: Recombinant KvBeta, NADPH fluorescence decrease slope, 10 min; at 10 µM; stronger effect = lower value
[6] = target: Muscarinic acetylcholine receptor M4 (Homo sapiens) (UniProt P08173); test: compounds altering M4/GIRK thallium flux, either direction, primary screen, M4 allosteric agonist project, cell-based, HEK293 M4/GIRK, BTC-AM (AID 625;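 active means fluorescence slope after compound addition differing from the mean of all tested samples at 99.7% confidence, mostly higher but some lower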;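 further: thallium influx through GIRK channels coupled to M4 in HEK293 cells with BTC-AM dye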); conditions: at 10 µM, actives lie on both sides
Chain of Muscarinic acetylcholine receptor M4 (Homo sapiens) (P08173 whole entry, looked up): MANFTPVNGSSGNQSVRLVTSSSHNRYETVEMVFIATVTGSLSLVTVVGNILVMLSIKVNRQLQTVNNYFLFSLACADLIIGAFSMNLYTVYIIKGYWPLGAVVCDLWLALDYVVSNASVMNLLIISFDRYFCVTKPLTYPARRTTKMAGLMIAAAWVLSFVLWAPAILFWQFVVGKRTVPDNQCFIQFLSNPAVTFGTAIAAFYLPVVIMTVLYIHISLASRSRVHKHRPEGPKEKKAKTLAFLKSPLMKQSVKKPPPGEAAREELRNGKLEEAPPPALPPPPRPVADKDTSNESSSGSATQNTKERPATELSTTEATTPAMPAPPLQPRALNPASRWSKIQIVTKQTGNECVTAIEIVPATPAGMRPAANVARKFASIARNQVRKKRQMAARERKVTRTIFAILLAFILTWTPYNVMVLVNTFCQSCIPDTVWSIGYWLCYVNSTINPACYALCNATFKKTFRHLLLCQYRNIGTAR
In short: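 Material: M4/GIRK1/GIRK2 stable HEK293 cell line. Medium: pH 7.3 thallium assay buffer. Dosing: single compound concentration, 10 µM final. Schedule: 1 h dye loading, 2 min kinetic read. Measured by: kinetic fluorescence with BTC-AM dye. Read-out: post-addition slope, 15–24 s, of baseline-normalized fluorescence. Benchmarks: carbachol and DMSO controls.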

[7] = inhibitors of Sendai virus-induced IRF3 signaling, primary screen, TLR/RLR signaling modifier project, cell-based, Sendai virus stimulus, luciferase, 10K MLSCN set (AID 602276); conditions: HEK293 RL24 IRF3 luciferase reporter, at 10 µM, stronger effect = higher value;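 further: firefly luciferase from ISG56 promoter only with Renilla not read in this screen; 0% = Sendai virus plus DMSO and 100% = medium plus DMSO without virus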
[8] = inhibitors of poly I:C-induced TLR3 signaling, primary screen, cell-based, poly I:C stimulus, luciferase, 10K MLSCN set (AID 602277;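 active means inhibition of the reporter signal at or above 50%; inactive means inhibition below 50%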); conditions: HEK293-TLR3 RL24 IRF3 luciferase reporter, at 10 µM, stronger effect = higher value

| SMILES | cell count [1] | inhibition [1] | inhibition of aggregation [2] | nuclei count [2] [%] | inhibition [3] | nuclei count [3] [%] | fluorescence slope [4] | NADPH fluorescence slope [5] | fluorescence slope [6] | inhibition [7] | inhibition [8] |
| --- | --- | --- | --- | --- | --- | --- | --- | --- | --- | --- | --- |
| c1ccc(-c2csc(N3CCCCCC3)n2)cc1 | 403 | 7.3% (inactive) | -6.8% (inactive) | 112 | -77.2% (inactive) | 110 | -0.551 (inactive) | 9.4e-06 (inactive) | 0.0048 (inactive) | -82.9% (inactive) | -160% (inactive) |
| N#CC1=C(N)Oc2n[nH]c(-c3ccncc3)c2C1c1ccsc1 (stereo not drawn) | 387 | -1.5% (inactive) | -10.3% (inactive) | 109 | 35.9% (inactive) | 98.6 | -0.546 (inactive) | 1.9e-05 (inactive) | 0.00579 (inactive) | -2.51% (inactive) | -6.52% (inactive) |
| COC(=O)c1cc(Br)c(=O)n(CCC2=CCCCC2)c1 | 559 | 0% (inactive) | -16.7% (inactive) | 110 | 6.3% (inactive) | 122 | -0.497 (inactive) | 9.3e-05 (inactive) | 0.00488 (inactive) | -1.92% (inactive) | 9.19% (inactive) |
| COc1ccc(N2CCN(C(c3cccc(OC)c3OC)c3nnnn3C3CCCC3)CC2)cc1 (stereo not drawn) | 709 | 20% (inactive) | -7.2% (inactive) | 96.3 | 36.9% (inactive) | 76.2 | -0.508 (inactive) | 9.8e-05 (inactive) | 0.00439 (inactive) | -1.29% (inactive) | 21.9% (inactive) |
| COc1ccc(OC)c(NC(=O)c2cn(C)c(=O)c3cc(OC)c(OC)cc23)c1 | 782 | -20.3% (inactive) | 1.3% (inactive) | 97.7 | 10.9% (inactive) | 119 | -0.307 (inactive) | -1.5e-05 (inactive) | 0.00686 (inactive) | -16.7% (inactive) | -26.6% (inactive) |
| O=C1CC(C(=O)Nc2ccccc2)C2(CCCC2)O1 (stereo not drawn) | 425 | 6% (inactive) | 2.4% (inactive) | 106 | -80.4% (inactive) | 110 | -0.569 (inactive) | -5.8e-05 (inactive) | 0.00631 (inactive) | 4.72% (inactive) | 6.07% (inactive) |
| CCOC(=O)c1cnc(-n2nc(C)cc2C)nc1Nc1cccc(C(C)=O)c1 | 634 | -25.9% (inactive) | -14% (inactive) | 104 | 15.1% (inactive) | 111 | -0.567 (inactive) | -1.4e-05 (inactive) | 0.00544 (inactive) | -13.6% (inactive) | -13% (inactive) |
| CCOC(=O)COc1ccc(S(=O)(=O)N2CCc3ccccc3C2)cc1 | 447 | 3.3% (inactive) | -59% (inactive) | 58.4 | -5.1% (inactive) | 96 | -0.555 (inactive) | -4.9e-05 (inactive) | 0.00522 (inactive) | 19.6% (inactive) | 23.3% (inactive) |
| CCOc1ccc(C(=O)N2CCC(C(=O)c3ccc4c(c3)OCCO4)CC2)cc1 | 511 | -4.3% (inactive) | 6% (inactive) | 91.2 | -99.7% (inactive) | 116 | -0.511 (inactive) | -0.000103 (inactive) | 0.00391 (inactive) | 10.8% (inactive) | 2.96% (inactive) |
| Cc1ccsc1C1C2=C(CCCC2=O)Nc2ncnn21 (stereo not drawn) | 266 | -3.8% (inactive) | 15.5% (inactive) | 86.7 | -2.9% (inactive) | 101 | -0.523 (inactive) | -0.000154 (inactive) | 0.00358 (inactive) | 12.8% (inactive) | 16.1% (inactive) |
| C/C(=N\O)c1ccc2c3c([nH]c2c1)CCCC3 | 364 | -1.9% (inactive) | 6.7% (inactive) | 87.1 | -78.7% (inactive) | 96.4 | -0.532 (inactive) | -3.8e-05 (inactive) | 0.006 (inactive) | -28% (inactive) | -111% (inactive) |
| CCOC(=O)C1=C(C)Nc2ncnn2C1c1ccccc1F (stereo not drawn) | 469 | -5.9% (inactive) | -7.1% (inactive) | 81.7 | -49.3% (inactive) | 102 | -0.559 (inactive) | -1.9e-05 (inactive) | 0.00641 (inactive) | -5.35% (inactive) | -2.56% (inactive) |
| CCn1c(=O)cc(SCC(=O)N2CCOCC2)c2ccccc21 | 460 | -1.2% (inactive) | 0.4% (inactive) | 115 | -69.7% (inactive) | 120 | -0.549 (inactive) | -2.4e-05 (inactive) | 0.00553 (inactive) | 75.8% (active) | 51.3% (active) |
| COc1cc2c(OC)cccc2cc1C(=O)O | 383 | -1.9% (inactive) | -13.5% (inactive) | 102 | -12.2% (inactive) | 92.7 | -0.429 (inactive) | -5.9e-06 (inactive) | 0.0045 (inactive) | 18.2% (inactive) | 8.81% (inactive) |
| Cc1cc2c(c(=O)n1CCc1ccccc1)C(C(C)C)C(C#N)=C(N)O2 (stereo not drawn) | 565 | 11.2% (inactive) | -1.8% (inactive) | 106 | -39% (inactive) | 123 | -0.577 (inactive) | -7.9e-05 (inactive) | 0.00377 (inactive) | 15.9% (inactive) | 25.8% (inactive) |
| CC(Oc1ccc2oc(-c3ccccc3)c(C(=O)O)c2c1)C(=O)O (stereo not drawn) | 371 | 10.6% (inactive) | 9% (inactive) | 104 | 27.6% (inactive) | 89.9 | -0.158 (inactive) | -5.4e-05 (inactive) | 0.00531 (inactive) | 7.55% (inactive) | 16.2% (inactive) |
| O=C(O)COc1ccc2occ(C(=O)c3ccccc3)c2c1 | 232 | -4.4% (inactive) | 24.2% (inactive) | 94.5 | -56.2% (inactive) | 104 | -0.592 (inactive) | -4.3e-05 (inactive) | 0.00364 (inactive) | 10.3% (inactive) | 4.56% (inactive) |
| O=C(OCC(=O)c1c[nH]c2ccccc12)C1=COCCO1 | 579 | -6.9% (inactive) | -9.2% (inactive) | 100 | -1% (inactive) | 69.3 | -0.271 (inactive) | -5.8e-05 (inactive) | 0.00653 (inactive) | -19.9% (inactive) | -100% (inactive) |
| CCOC(=O)C1=C(C)NC(SC(C)=O)=NC1c1ccc(OC(C)=O)c(OC)c1 (stereo not drawn) | 550 | 0% (inactive) | 50% (active) | 64.7 | -10.1% (inactive) | 101 | -0.507 (inactive) | -0.000113 (inactive) | 0.0052 (inactive) | 1.93% (inactive) | 1.43% (inactive) |
| COC(=O)c1cc(NC(=O)C2COc3ccccc3O2)cc(C(=O)OC)c1 (stereo not drawn) | 462 | 6.8% (inactive) | 16.1% (inactive) | 101 | -15.6% (inactive) | 107 | -0.517 (inactive) | -3e-05 (inactive) | 0.00524 (inactive) | 11.6% (inactive) | -7.02% (inactive) |
| Cc1ccc(S(=O)(=O)N2CCOCC2)cc1C(=O)OCC(=O)N1CCc2ccccc2C1 | 538 | -12.2% (inactive) | 5.4% (inactive) | 98.4 | -184% (inactive) | 132 | -0.4 (inactive) | 5.8e-06 (inactive) | 0.00607 (inactive) | 4.57% (inactive) | 6.74% (inactive) |
| CC(=O)Nc1ccc(NC(=O)c2ccccc2F)cc1 | 345 | -4.6% (inactive) | 1.3% (inactive) | 102 | -14.4% (inactive) | 116 | -0.556 (inactive) | -1.7e-05 (inactive) | 0.00528 (inactive) | -10.5% (inactive) | -55% (inactive) |
| N#CC(C(=O)Nc1ccccc1)=C1CCCCC1 | 356 | -8.4% (inactive) | -8% (inactive) | 108 | -98.6% (inactive) | 131 | -0.516 (inactive) | -4.4e-05 (inactive) | 0.0049 (inactive) | -3.44% (inactive) | -28.2% (inactive) |
| CCn1c(COc2cccc3ccccc23)nnc1SCC(N)=O | 436 | 9.4% (inactive) | -3.1% (inactive) | 99.6 | -0.1% (inactive) | 124 | -0.524 (inactive) | -6.7e-05 (inactive) | 0.00477 (inactive) | 12.9% (inactive) | 19.7% (inactive) |
| CCCN1C2=C(C(=O)CCC2)C(c2ccc(O)c(Br)c2)C2=C1CCCC2=O | 736 | -30.6% (inactive) | 2% (inactive) | 97.2 | -7.3% (inactive) | 107 | -0.531 (inactive) | -5.9e-05 (inactive) | 0.00464 (inactive) | 9.76% (inactive) | 17.2% (inactive) |
| CCOC(=O)c1ccc(NC(=O)NC(C)C2CCCO2)cc1 (stereo not drawn) | 352 | -12.3% (inactive) | -23.9% (inactive) | 101 | -94.9% (inactive) | 86.6 | -0.462 (inactive) | 2e-05 (inactive) | 0.00652 (inactive) | -13% (inactive) | 98.6% (active) |
| COc1cccc(OCCOCCN(C)CCO)c1 | 313 | 1.5% (inactive) | 19.1% (inactive) | 85.9 | 41.3% (inactive) | 88.1 | -0.532 (inactive) | -2.5e-05 (inactive) | 0.00575 (inactive) | -3.56% (inactive) | 14.6% (inactive) |
| COc1ccc(C2CC(=O)c3cnc(NC(=O)c4ccccc4OC)nc3C2)c(OC)c1 (stereo not drawn) | 434 | -6.7% (inactive) | 15% (inactive) | 94.2 | -80.1% (inactive) | 107 | -0.459 (inactive) | 0.000189 (inactive) | 0.00664 (inactive) | 14.1% (inactive) | 6.68% (inactive) |
